Measured values taken from ChEMBL document CHEMBL1130340, “Semisynthetic derivatives of purpuromycin as potential topical agents for vaginal infections” (1997).
≈ marks a conversion by molar mass, not a printed value.

Tests used:
[1] = test system: Staphylococcus haemolyticus; assay: In vitro antimicrobial activity against Staphylococcus haemolyticus L602; assay type: functional
How it was run: (§1)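 Broth microdilution MIC in Oxoid Iso-Sensitest broth; inoculum about 10^4 cfu/mL; 37 °C for 20–24 h.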

Pseudomonas aeruginosa = assay: In vitro antimicrobial activity against Pseudomonas aeruginosa ATCC 10145; assay type: functional; how it was run: as §1
Staphylococcus aureus [2] = assay: In vitro antimicrobial activity against Staphylococcus aureus L165; assay type: functional; how it was run: as §1
Neisseria gonorrhoeae = assay: In vitro antimicrobial activity against Neisseria gonorrhoeae L997; assay type: functional
How it was run: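 Broth microdilution MIC in GC Base broth plus 1% (v/v) IsoVitaleX; inoculum about 10^4 cfu/mL; 37 °C.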

Bacteroides fragilis = assay: In vitro antimicrobial activity against Bacteroides fragilis ATCC 25285; assay type: functional
How it was run: (§2)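 Anaerobe MIC by broth microdilution in Wilkins-Chalgren broth; inoculum 5 × 10^5 cfu/mL; 37 °C.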

Haemophilus influenzae = assay: In vitro antimicrobial activity against Haemophilus influenza ATCC 19418; assay type: functional
How it was run: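 Broth microdilution MIC in Brain Heart Infusion broth plus 1% (v/v) supplement C; inoculum about 10^4 cfu/mL; 37 °C.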

Streptococcus pneumoniae = assay: In vitro antimicrobial activity against Streptococcus pneumoniae L44; assay type: functional
How it was run: (§3)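 Streptococci: broth microdilution MIC in Todd Hewitt broth; inoculum about 10^4 cfu/mL; 37 °C, 20–24 h.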

[3] = test system: Staphylococcus epidermidis; assay: In vitro antimicrobial activity against Staphylococcus epidermidis ATCC 12228; assay type: functional; how it was run: as §1
Proteus vulgaris = assay: In vitro antimicrobial activity against Proteus vulgaris ATCC881; assay type: functional; how it was run: as §1
Cutibacterium acnes = assay: In vitro antimicrobial activity against Propionibacterium acnes ATCC 6919; assay type: functional; how it was run: as §2
Staphylococcus aureus [4] = assay: In viro antimicrobial activity against Staphylococcus aureus L165 10 x e+6 cfu/ml; assay type: functional
How it was run: (§4)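 Broth microdilution MIC against S. aureus L165 in Iso-Sensitest broth, 37 °C, 20–24 h.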

Escherichia coli = assay: In vitro antimicrobial activity against Escherichia coli L47; assay type: functional; how it was run: as §1
Candida albicans [5] = assay: In vitro antimicrobial activity against Candida albicans L145; assay type: functional
How it was run: (§5)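 Candida: broth microdilution MIC in phosphate-buffered Yeast Nitrogen Base broth with glucose (1% w/v) and L-asparagine (0.15% w/v); inoculum about 10^4 cfu/mL; 37 °C, 20–24 h.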

Streptococcus pyogenes = assay: In vitro antimicrobial activity against Streptococcus pyogenes L49; assay type: functional; how it was run: as §3
Staphylococcus aureus [6] = assay: In vitro antimicrobial activity against Staphylococcus aureus L1 65 30% bovine serum; assay type: functional; how it was run: as §4
Enterococcus faecalis = assay: In vitro antimicrobial activity against Enterococcus faecalis ATCC 7080; assay type: functional; how it was run: as §1
Staphylococcus aureus [7] = assay: In vitro antimicrobial activity against Staphylococcus aureus L165 30% bovine serum; assay type: functional; how it was run: as §4
Trichophyton benhamiae = assay: In vitro antimicrobial activity against Trichophyton mentagrophytes L364; assay type: functional, Arthroderma benhamiae
How it was run: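 Broth microdilution MIC in YM broth; inoculum 1% (v/v) suspension of mycelia and conidia; 30 °C for 72 h.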

Candida albicans [8] = assay: Candida albicans L145; assay type: functional; how it was run: as §5
Trichomonas vaginalis [9] = assay: In vitro antimicrobial activity against Trichomonas vaginalis; assay type: functional
How it was run: (§6)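 Broth microdilution in Trichomonas Culture Medium Base plus 10% horse serum; about 10^5 cells/mL; 48 h at 37 °C under N2-CO2-H2; MIC read by microscopy for viable (motile) protozoa.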

Candida [10] = assay: Minimum inhibition concentration for 50% inhibition against Candida species; assay type: functional; how it was run: as §5
Candida tropicalis = assay: In vitro antimicrobial activity against Candida tropicalis (2); assay type: functional; how it was run: as §5
Candida albicans [11] = assay: In vitro antimicrobial activity against Candida albicans (24); assay type: functional; how it was run: as §5
Gardnerella vaginalis [12] = assay: In vitro antimicrobial activity against Gardnerella vaginalis (MIC90); assay type: functional
How it was run: (§7)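 Agar dilution MIC in Casman medium with 5% (v/v) whole and 0.15% (v/v) lysed rabbit blood; inoculum about 10^5 cfu; 48 h at 37 °C under N2-CO2-H2 (80:10:10).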

Gardnerella vaginalis [13] = assay: In vitro antimicrobial activity against Gardnerella vaginalis (MIC50); assay type: functional; how it was run: as §7
Candida [14] = assay: Minimum inhibition concentration for 90% inhibition against Candida species; assay type: functional; how it was run: as §5
Nakaseomyces glabratus = assay: In vitro antimicrobial activity against Candida glabrata (1)1; assay type: functional; how it was run: as §5
Trichomonas vaginalis [15] = assay: Antimicrobial activity against Trichomonas vaginalis; assay type: functional; how it was run: as §6

| MIC (Pseudomonas aeruginosa) [µg/mL] | MIC (Staphylococcus aureus [2]) [µg/mL] | MIC (Neisseria gonorrhoeae) [µg/mL] | MIC (Bacteroides fragilis) [µg/mL] | MIC (Haemophilus influenzae) [µg/mL] | MIC (Streptococcus pneumoniae) [µg/mL] | MIC [3] [µg/mL] | MIC (Proteus vulgaris) [µg/mL] | MIC (Cutibacterium acnes) [µg/mL] | MIC (Staphylococcus aureus [4]) [µg/mL] | MIC (Escherichia coli) [µg/mL] | MIC (Candida albicans [5]) [µg/mL] | MIC (Streptococcus pyogenes) [µg/mL] | MIC (Staphylococcus aureus [6]) [µg/mL] | MIC (Enterococcus faecalis) [µg/mL] | SMILES | MIC [1] [µg/mL] | other results |
| --- | --- | --- | --- | --- | --- | --- | --- | --- | --- | --- | --- | --- | --- | --- | --- | --- | --- |
| > 128 | 0.016 (≈ 0.0264 µM) | 0.06 (≈ 0.0991 µM) | 0.06 (≈ 0.0991 µM) | 0.06 (≈ 0.0991 µM) | 0.06 (≈ 0.0991 µM) | 0.016 (≈ 0.0264 µM) | > 128 | 0.008 (≈ 0.0132 µM) | 0.03 (≈ 0.0496 µM) | > 128 | 8 (≈ 13.2 µM) | 0.13 (≈ 0.215 µM) | 2 (≈ 3.3 µM) | 0.03 (≈ 0.0496 µM) | COC(=O)c1cc2cc3c(c(O)c2c(=O)o1)OC1(CC2=C(O1)C(=O)c1c(O)c(NCC(F)(F)F)cc(O)c1C2=O)CC3O (centres undefined) | 0.016 (≈ 0.0264 µM) |  |
| > 128 | 0.13 (≈ 0.195 µM) | 0.13 (≈ 0.195 µM) | 0.5 (≈ 0.75 µM) | 1 (≈ 1.5 µM) | 0.06 (≈ 0.09 µM) | 0.06 (≈ 0.09 µM) | > 128 | 0.016 (≈ 0.024 µM) | 0.13 (≈ 0.195 µM) | > 128 | > 128 | 0.13 (≈ 0.195 µM) | 2 (≈ 3 µM) | 0.13 (≈ 0.195 µM) | COC(=O)c1cc2cc3c(c(O)c2c(=O)o1)OC1(CC2=C(O1)C(=O)c1c(O)c(NCCNC(=O)OC(C)(C)C)cc(O)c1C2=O)CC3O (centres undefined) | 0.06 (≈ 0.09 µM) |  |
| 128 (≈ 215 µM) | 0.13 (≈ 0.219 µM) |  | 0.5 (≈ 0.841 µM) |  | 0.06 (≈ 0.101 µM) |  | 128 (≈ 215 µM) | 0.06 (≈ 0.101 µM) | 0.13 (≈ 0.219 µM) | 16 (≈ 26.9 µM) | 64 (≈ 108 µM) |  |  |  | COC(=O)c1cc2cc3c(c(O)c2c(=O)o1)OC1(CC2=C(O1)C(=O)c1c(O)c(NCCN(C)C)cc(O)c1C2=O)CC3O (centres undefined) | 0.5 (≈ 0.841 µM) | MIC (Staphylococcus aureus [7]): 0.25 µg/mL (≈ 0.421 µM); MIC (Trichophyton benhamiae): 128 µg/mL (≈ 215 µM) |
| > 128 | 0.06 (≈ 0.106 µM) | 0.03 (≈ 0.0529 µM) | 0.13 (≈ 0.229 µM) | 0.06 (≈ 0.106 µM) | 0.016 (≈ 0.0282 µM) | 0.06 (≈ 0.106 µM) | > 128 | 0.004 (≈ 0.00705 µM) | 0.13 (≈ 0.229 µM) | > 128 |  | 0.03 (≈ 0.0529 µM) | 1 (≈ 1.76 µM) | 0.06 (≈ 0.106 µM) | COC(=O)c1cc2cc3c(c(O)c2c(=O)o1)OC1(CC2=C(O1)C(=O)c1c(O)c(NCCO)cc(O)c1C2=O)CC3O (centres undefined) | 0.13 (≈ 0.229 µM) | MIC (Candida albicans [8]): > 128 µg/mL |
| > 128 | 0.016 (≈ 0.0298 µM) | 0.06 (≈ 0.112 µM) | 0.03 (≈ 0.0558 µM) | 0.13 (≈ 0.242 µM) | 0.016 (≈ 0.0298 µM) | 0.008 (≈ 0.0149 µM) | > 128 | 0.008 (≈ 0.0149 µM) | 0.06 (≈ 0.112 µM) | > 128 | 2 (≈ 3.72 µM) | 0.03 (≈ 0.0558 µM) | 0.25 (≈ 0.465 µM) | 0.03 (≈ 0.0558 µM) | CNc1cc(O)c2c(c1O)C(=O)C1=C(CC3(CC(O)c4cc5cc(C(=O)OC)oc(=O)c5c(O)c4O3)O1)C2=O (centres undefined) | 0.016 (≈ 0.0298 µM) | MIC (Trichomonas vaginalis [9]): 1 µg/mL (≈ 1.86 µM); MIC50 (Candida [10]): 2 µg/mL (≈ 3.72 µM); MIC (Candida tropicalis): 64 µg/mL (≈ 119 µM); MIC (Candida albicans [11]): 0.25 µg/mL (≈ 0.465 µM); MIC90 (Gardnerella vaginalis [12]): 2 µg/mL (≈ 3.72 µM); MIC50 (Gardnerella vaginalis [13]): 1 µg/mL (≈ 1.86 µM); MIC90 (Candida [14]): 2 µg/mL (≈ 3.72 µM); MIC (Nakaseomyces glabratus): 128 µg/mL (≈ 238 µM) |
| > 128 | 0.06 (≈ 0.109 µM) | 0.06 (≈ 0.109 µM) | 0.06 (≈ 0.109 µM) | 0.06 (≈ 0.109 µM) | 0.06 (≈ 0.109 µM) | 0.06 (≈ 0.109 µM) | > 128 | 0.06 (≈ 0.109 µM) | 0.06 (≈ 0.109 µM) | > 128 | 2 (≈ 3.63 µM) | 0.06 (≈ 0.109 µM) | 1 (≈ 1.81 µM) | 0.06 (≈ 0.109 µM) | CCNc1cc(O)c2c(c1O)C(=O)C1=C(CC3(CC(O)c4cc5cc(C(=O)OC)oc(=O)c5c(O)c4O3)O1)C2=O (centres undefined) | 0.06 (≈ 0.109 µM) | MIC (Trichomonas vaginalis [9]): 8 µg/mL (≈ 14.5 µM); MIC50 (Candida [10]): 2 µg/mL (≈ 3.63 µM); MIC (Candida tropicalis): 64 µg/mL (≈ 116 µM); MIC (Candida albicans [11]): 0.25 µg/mL (≈ 0.453 µM); MIC90 (Gardnerella vaginalis [12]): 2 µg/mL (≈ 3.63 µM); MIC50 (Gardnerella vaginalis [13]): 2 µg/mL (≈ 3.63 µM); MIC90 (Candida [14]): 4 µg/mL (≈ 7.25 µM); MIC (Nakaseomyces glabratus): 32 µg/mL (≈ 58 µM) |
|  |  |  |  |  |  |  |  |  |  |  |  |  |  |  | Cc1ncc([N+](=O)[O-])n1CCO [METRONIDAZOLE] |  | MIC (Trichomonas vaginalis [15]): 0.25 µg/mL (≈ 1.46 µM) |
